Key:
[1] = molecular target: Cannabinoid receptor 1 (Homo sapiens) (UniProt P21554); test: Negative allosteric modulator activity at CB1 receptor (unknown origin) expressed in HEK293 cell membrane assessed as equilibrium dissociation constant using [3H]-CP55940 as radiolabelled orthosteric agonist incubated for 60 mins by liquid scintillation counting analysis; format: cell membranes; settings: filed as negative allosteric modulator
Method in brief: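 HEK293 cells transiently transfected with CB1 (calcium phosphate), harvested at 24 h; membranes from nitrogen cavitation and 100,000 g pellet, kept in TME buffer (pH 7.4) with 7% sucrose. 4 µg membrane incubated 60 min with [3H]CP55940 at about its Kd in TME plus 0.1% fatty acid-free BSA. Nonspecific binding taken with 1 µM unlabeled CP55,940; filtration on GF/C. At least three experiments, each in duplicate.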

[2] = molecular target: Cannabinoid receptor 1 (Homo sapiens) (UniProt P21554); test: (§1) Negative allosteric modulator activity at CB1 receptor (unknown origin) expressed in HEK293 cell membrane assessed as reduction in CP55,940-induced [35S]GTPgammaS binding incubated for 60 mins by liquid scintillation counting analysis; format: functional, cell membranes; settings: filed as negative allosteric modulator, dose 3.2-10 µM
[3] = molecular target: Cannabinoid receptor 1 (Homo sapiens) (UniProt P21554); test: as §1, with “binding by measuring Emax of CP55,940 at 3.2 uM” for “binding”, “analysis (reference value: 68.9 +/-1.7 fmol/mg)” for “analysis”; format: functional, cell membranes; settings: filed as negative allosteric modulator
[4] = molecular target: Cannabinoid receptor 1 (Homo sapiens) (UniProt P21554); test: Negative allosteric modulator activity at CB1 receptor (unknown origin) expressed in HEK293 cell membrane assessed as reduction in CP55,940-induced [35S]GTPgammaS binding at 10 uM incubated for 60 mins by liquid scintillation counting analysis; format: functional, cell membranes; settings: filed as negative allosteric modulator

Cannabinoid receptor 1 (Homo sapiens), sequence (P21554 whole entry): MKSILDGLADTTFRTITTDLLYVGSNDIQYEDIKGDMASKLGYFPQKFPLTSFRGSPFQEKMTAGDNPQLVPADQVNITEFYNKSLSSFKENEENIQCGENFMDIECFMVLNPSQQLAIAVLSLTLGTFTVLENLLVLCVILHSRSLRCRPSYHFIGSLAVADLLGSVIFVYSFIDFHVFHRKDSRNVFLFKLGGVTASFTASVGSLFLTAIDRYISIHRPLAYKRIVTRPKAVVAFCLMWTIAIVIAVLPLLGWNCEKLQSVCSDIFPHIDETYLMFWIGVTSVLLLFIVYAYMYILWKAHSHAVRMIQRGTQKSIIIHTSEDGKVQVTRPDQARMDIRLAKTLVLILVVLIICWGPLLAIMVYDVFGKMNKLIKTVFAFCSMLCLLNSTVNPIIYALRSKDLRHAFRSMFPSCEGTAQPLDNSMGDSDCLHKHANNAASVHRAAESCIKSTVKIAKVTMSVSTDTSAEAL

Row | Kb [1] [nM] | inhibition [2] | Emax [3] [fmol/mg] | inhibition [4] [%] | Structure (SMILES)
1 | 3280 | – | – | – | CCCCCCc1c(C(=O)NCCc2ccc(C3(C(F)(F)F)N=N3)cc2)[nH]c2ccc(Cl)cc12
2 | 559 | Dose-dependent effect | 27 | 100 | CCCCCc1c(C(=O)NCCc2ccc(C(=O)c3ccccc3)cc2)[nH]c2ccc(Cl)cc12
3 | 254 | Dose-dependent effect | 41.3 | 100 | CCc1c(C(=O)NCCc2ccc(C(=O)c3ccccc3)cc2)[nH]c2ccc(Cl)cc12
4 | 314 | Dose-dependent effect | 34.1 | 100 | CCCCCCc1c(C(=O)NCCc2ccc(N=[N+]=[N-])cc2)[nH]c2ccc(Cl)cc12
5 | 784 | – | – | – | [N-]=[N+]=NCc1c(C(=O)NCCc2ccc(N3CCCCC3)cc2)[nH]c2ccc(Cl)cc12
6 | 200 | Dose-dependent effect | 31.1 | 100 | CN(C)c1ccc(CCNC(=O)c2[nH]c3ccc(Cl)cc3c2CN=[N+]=[N-])cc1
7 | 6310 | – | – | – | [N-]=[N+]=NCc1c(C(=O)NCCc2ccc(C(=O)c3ccccc3)cc2)[nH]c2ccc(Cl)cc12
